≈ marks a conversion by molar mass, not a printed value.
Tests used:
Pseudomonas aeruginosa [1] = assay: Antibacterial activity against Pseudomonas aeruginosa ATCC 27853 after 24 hr by microdilution test; type: functional; settings: ATCC 27853, 24 h
Method in brief: (§1)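 Broth microdilution in LB medium, about 1.0×10^4 cfu per well; compounds from 1 mg/ml stocks in 5% DMSO. Incubated 24 h. MIC is the lowest concentration with no visible growth under a binocular microscope. Run in duplicate, repeated three times.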

Escherichia coli [2] = assay: Antibacterial activity against Escherichia coli ATCC 35210 after 24 hr by microdilution test; type: functional; settings: ATCC 35210, 24 h; method in brief: as §1
Mus musculus [3] = assay: Acute toxicity in AKR mouse up to 0.5 mmol/kg, ip; type: organism-based; settings: in vivo
Listeria monocytogenes [4] = assay: Bactericidal activity against Listeria monocytogenes NCTC 7973 after 72 hrs by serial subcultivation method; type: functional; settings: NCTC 7973, 72 h
Mus musculus [5] = assay: Antiinflammatory activity in AKR mouse assessed as inhibition of carrageenan-induced paw edema at 0.01 mmol/kg, ip measured after 3.5 hrs of carrageenan-challenge; type: functional
Method in brief: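 AKR mice of both sexes (pregnant females excluded), 6-10 per group, fasted during the experiment. Edema induced by intradermal 0.05 mL of 2% carrageenin into the right hind paw. Compound given at 0.01 mmol/kg ip, suspended in water with Tween-80, at the same time as carrageenin.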

Aspergillus niger [6] = assay: Fungicidal activity against Aspergillus niger ATCC 6275 after 72 hrs by serial subcultivation method; type: functional; settings: ATCC 6275, 72 h
Listeria monocytogenes [7] = assay: Antibacterial activity against Listeria monocytogenes NCTC 7973 after 24 hr by microdilution test; type: functional; settings: NCTC 7973, 24 h; method in brief: as §1
Aspergillus niger [8] = assay: Antifungal activity against Aspergillus niger ATCC 6275 after 72 hrs by serial dilution technique; type: functional; settings: ATCC 6275, 72 h
Method in brief: (§2)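 Serial dilution in malt broth; compounds from 1 mg/ml stocks in 5% DMSO; 72 h at 28 °C. MIC is the lowest concentration with no visible growth under a binocular microscope. Run in duplicate, repeated three times.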

Micrococcus flavus [9] = assay: Antibacterial activity against Micrococcus flavus ATCC 10240 after 24 hr by microdilution test; type: functional; settings: ATCC 10240, 24 h; method in brief: as §1
Penicillium ochrochloron [10] = assay: Fungicidal activity against Penicillium ochrochloron ATCC 9112 after 72 hrs by serial subcultivation method; type: functional; settings: ATCC 9112, 72 h
Staphylococcus aureus [11] = assay: Antibacterial activity against Staphylococcus aureus ATCC 6538 after 24 hr by microdilution test; type: functional; settings: ATCC 6538, 24 h; method in brief: as §1
Aspergillus flavus [12] = assay: Fungicidal activity against Aspergillus flavus ATCC 9643 after 72 hrs by serial subcultivation method; type: functional; settings: ATCC 9643, 72 h
Staphylococcus aureus [13] = assay: Bactericidal activity against Staphylococcus aureus ATCC 6538 after 72 hrs by serial subcultivation method; type: functional; settings: ATCC 6538, 72 h
Bacillus cereus [14] = assay: Bactericidal activity against Bacillus cereus clinical isolate after 72 hrs by serial subcultivation method; type: functional
Penicillium ochrochloron [15] = assay: Antifungal activity against Penicillium ochrochloron ATCC 9112 after 72 hrs by serial dilution technique; type: functional; settings: ATCC 9112, 72 h; method in brief: as §2
Bacillus cereus [16] = assay: Antibacterial activity against Bacillus cereus clinical isolate after 24 hr by microdilution test; type: functional; method in brief: as §1
Talaromyces funiculosus [17] = assay: Antifungal activity against Penicillium funiculosum ATCC 36839 after 72 hrs by serial dilution technique; type: functional; settings: ATCC 36839, 72 h; method in brief: as §2
Pseudomonas aeruginosa [18] = assay: Bactericidal activity against Pseudomonas aeruginosa ATCC 27853 after 72 hrs by serial subcultivation method; type: functional; settings: ATCC 27853, 72 h
[19] = Inhibition of soybean lipoxygenase assessed as inhibition of sodium linolate conversion to 13-hydroperoxylinoleic acid after 4 mins by spectrophotometry; set-up: species or system Glycine max; settings: read-out: IC50
Escherichia coli [20] = assay: Bactericidal activity against Escherichia coli ATCC 35210 after 72 hrs by serial subcultivation method; type: functional; settings: ATCC 35210, 72 h
Trichoderma viride [21] = assay: Fungicidal activity against Trichoderma viride IAM 5061 after 72 hrs by serial subcultivation method; type: functional; settings: IAM 5061, 72 h
Aspergillus flavus [22] = assay: Antifungal activity against Aspergillus flavus ATCC 9643 after 72 hrs by serial dilution technique; type: functional; settings: ATCC 9643, 72 h; method in brief: as §2
Aspergillus fumigatus [23] = assay: Antifungal activity against Aspergillus fumigatus after 72 hrs by serial dilution technique; type: functional; method in brief: as §2
Talaromyces funiculosus [24] = assay: Fungicidal activity against Penicillium funiculosum ATCC 36839 after 72 hrs by serial subcultivation method; type: functional; settings: ATCC 36839, 72 h
Aspergillus fumigatus [25] = assay: Fungicidal activity against Aspergillus fumigatus after 72 hrs by serial subcultivation method; type: functional
Micrococcus flavus [26] = assay: Bactericidal activity against Micrococcus flavus ATCC 10240 after 72 hrs by serial subcultivation method; type: functional; settings: ATCC 10240, 72 h
Trichoderma viride [27] = assay: Antifungal activity against Trichoderma viride IAM 5061 after 72 hrs by serial dilution technique; type: functional; settings: IAM 5061, 72 h; method in brief: as §2
[28] = molecular target: T1, Prostaglandin G/H synthase 1 (Ovis aries) (UniProt P05979); assay: Inhibition of ovine COX1 assessed as inhibition of PGF2a production by enzyme immunoassay; set-up: concentration or dose not given beside the values; settings: concentration not given here
T1 sequence (whole entry): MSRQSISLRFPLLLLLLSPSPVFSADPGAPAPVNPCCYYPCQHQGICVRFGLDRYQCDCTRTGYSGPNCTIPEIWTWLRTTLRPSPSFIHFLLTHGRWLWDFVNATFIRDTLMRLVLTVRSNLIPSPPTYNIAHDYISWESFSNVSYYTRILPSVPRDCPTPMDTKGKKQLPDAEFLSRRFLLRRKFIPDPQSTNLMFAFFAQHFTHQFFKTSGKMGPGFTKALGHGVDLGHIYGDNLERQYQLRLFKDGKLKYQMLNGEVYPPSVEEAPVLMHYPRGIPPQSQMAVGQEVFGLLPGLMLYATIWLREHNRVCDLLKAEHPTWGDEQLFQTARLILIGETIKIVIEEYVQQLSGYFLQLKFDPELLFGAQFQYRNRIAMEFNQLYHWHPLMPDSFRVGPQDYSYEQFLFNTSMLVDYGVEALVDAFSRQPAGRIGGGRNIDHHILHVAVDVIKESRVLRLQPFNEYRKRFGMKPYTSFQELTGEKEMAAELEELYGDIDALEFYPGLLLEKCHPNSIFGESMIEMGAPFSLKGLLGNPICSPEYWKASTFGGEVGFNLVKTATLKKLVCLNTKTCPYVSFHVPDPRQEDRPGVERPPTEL
Method in brief: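 Ovine COX-1 from a commercial screening kit, tested with 0.1 µM arachidonic acid, which is below the saturating level. COX-derived PGH2 is reduced by SnCl2 to PGF2a, quantified by enzyme immunoassay with a broad prostaglandin antibody. At least triplicate.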

SMILES	MIC (Pseudomonas aeruginosa [1]) [µM]	MIC (Escherichia coli [2]) [µM]	Activity (Mus musculus [3])	MBC (Listeria monocytogenes [4]) [µM]	inhibition in vivo at 10 µmol/kg (Mus musculus [5]) [%]	MFC (Aspergillus niger [6]) [µM]	MIC (Listeria monocytogenes [7]) [µM]	MIC (Aspergillus niger [8]) [µM]	MIC (Micrococcus flavus [9]) [µM]	MFC (Penicillium ochrochloron [10]) [µM]	MIC (Staphylococcus aureus [11]) [µM]	MFC (Aspergillus flavus [12]) [µM]	MBC (Staphylococcus aureus [13]) [µM]	MBC (Bacillus cereus [14]) [µM]	MIC (Penicillium ochrochloron [15]) [µM]	MIC (Bacillus cereus [16]) [µM]	MIC (Talaromyces funiculosus [17]) [µM]	MBC (Pseudomonas aeruginosa [18]) [µM]	IC50 [19] [µM]	MBC (Escherichia coli [20]) [µM]	further results
O=C1N/C(=N\c2nc(-c3ccccc3)cs2)S/C1=C\c1ccc(Cl)cc1	50 (≈ 19.9 µg/mL)	50 (≈ 19.9 µg/mL)	Non-toxic	100 (≈ 39.8 µg/mL)	27.3	27.3 (≈ 10.9 µg/mL)	50 (≈ 19.9 µg/mL)	13.7 (≈ 5.45 µg/mL)	25 (≈ 9.95 µg/mL)	27.3 (≈ 10.9 µg/mL)	50 (≈ 19.9 µg/mL)	27.3 (≈ 10.9 µg/mL)	100 (≈ 39.8 µg/mL)	50 (≈ 19.9 µg/mL)	13.7 (≈ 5.45 µg/mL)	25 (≈ 9.95 µg/mL)	20.5 (≈ 8.16 µg/mL)	100 (≈ 39.8 µg/mL)	54	50 (≈ 19.9 µg/mL)	MFC (Trichoderma viride [21]): 27.3 µM (≈ 10.9 µg/mL); MIC (Aspergillus flavus [22]): 13.7 µM (≈ 5.45 µg/mL); MIC (Aspergillus fumigatus [23]): 13.7 µM (≈ 5.45 µg/mL); MFC (Talaromyces funiculosus [24]): 27.3 µM (≈ 10.9 µg/mL); MFC (Aspergillus fumigatus [25]): 27.3 µM (≈ 10.9 µg/mL); MBC (Micrococcus flavus [26]): 25 µM (≈ 9.95 µg/mL); MIC (Trichoderma viride [27]): 13.7 µM (≈ 5.45 µg/mL); inhibition [28]: 78%
Cc1csc(/N=C2\NC(=O)/C(=C/c3ccccc3Cl)S2)n1	59.6 (≈ 20 µg/mL)	119 (≈ 40 µg/mL)	Non-toxic	119 (≈ 40 µg/mL)	43	20.9 (≈ 7.02 µg/mL)	119 (≈ 40 µg/mL)	14.9 (≈ 5 µg/mL)	29.8 (≈ 10 µg/mL)	20.9 (≈ 7.02 µg/mL)	59.6 (≈ 20 µg/mL)	20.9 (≈ 7.02 µg/mL)	119 (≈ 40 µg/mL)	119 (≈ 40 µg/mL)	14.9 (≈ 5 µg/mL)	59.6 (≈ 20 µg/mL)	17.9 (≈ 6.01 µg/mL)	119 (≈ 40 µg/mL)	79	119 (≈ 40 µg/mL)	MFC (Trichoderma viride [21]): 20.9 µM (≈ 7.02 µg/mL); MIC (Aspergillus flavus [22]): 20.9 µM (≈ 7.02 µg/mL); MIC (Aspergillus fumigatus [23]): 17.9 µM (≈ 6.01 µg/mL); MFC (Talaromyces funiculosus [24]): 20.9 µM (≈ 7.02 µg/mL); MFC (Aspergillus fumigatus [25]): 20.9 µM (≈ 7.02 µg/mL); MBC (Micrococcus flavus [26]): 59.6 µM (≈ 20 µg/mL); MIC (Trichoderma viride [27]): 17.9 µM (≈ 6.01 µg/mL); inhibition [28]: 97%
Cc1cnc(/N=C2\NC(=O)/C(=C/c3ccc([N+](=O)[O-])cc3)S2)s1	29 (≈ 10 µg/mL)	116 (≈ 40.2 µg/mL)	Non-toxic	29 (≈ 10 µg/mL)	55.4	31.5 (≈ 10.9 µg/mL)	29 (≈ 10 µg/mL)	15.8 (≈ 5.47 µg/mL)	29 (≈ 10 µg/mL)	31.5 (≈ 10.9 µg/mL)	116 (≈ 40.2 µg/mL)	31.5 (≈ 10.9 µg/mL)	232 (≈ 80.4 µg/mL)	29 (≈ 10 µg/mL)	15.8 (≈ 5.47 µg/mL)	29 (≈ 10 µg/mL)	15.8 (≈ 5.47 µg/mL)	116 (≈ 40.2 µg/mL)	79	232 (≈ 80.4 µg/mL)	MFC (Trichoderma viride [21]): 31.5 µM (≈ 10.9 µg/mL); MIC (Aspergillus flavus [22]): 15.8 µM (≈ 5.47 µg/mL); MIC (Aspergillus fumigatus [23]): 15.8 µM (≈ 5.47 µg/mL); MFC (Talaromyces funiculosus [24]): 31.5 µM (≈ 10.9 µg/mL); MFC (Aspergillus fumigatus [25]): 31.5 µM (≈ 10.9 µg/mL); MBC (Micrococcus flavus [26]): 29 µM (≈ 10 µg/mL); MIC (Trichoderma viride [27]): 15.8 µM (≈ 5.47 µg/mL); inhibition [28]: 68%
CN(C)c1ccc(/C=C2\S/C(=N/c3nccs3)NC2=O)cc1	30.3 (≈ 10 µg/mL)	7.6 (≈ 2.51 µg/mL)	Non-toxic	60.6 (≈ 20 µg/mL)	67.3	15.2 (≈ 5.02 µg/mL)	30.3 (≈ 10 µg/mL)	15.2 (≈ 5.02 µg/mL)	7.6 (≈ 2.51 µg/mL)	15.2 (≈ 5.02 µg/mL)	30.3 (≈ 10 µg/mL)	15.2 (≈ 5.02 µg/mL)	60.6 (≈ 20 µg/mL)	15.2 (≈ 5.02 µg/mL)	7.6 (≈ 2.51 µg/mL)	7.6 (≈ 2.51 µg/mL)	7.6 (≈ 2.51 µg/mL)	60.6 (≈ 20 µg/mL)	95	15.2 (≈ 5.02 µg/mL)	MFC (Trichoderma viride [21]): 15.2 µM (≈ 5.02 µg/mL); MIC (Aspergillus flavus [22]): 15.2 µM (≈ 5.02 µg/mL); MIC (Aspergillus fumigatus [23]): 15.2 µM (≈ 5.02 µg/mL); MFC (Talaromyces funiculosus [24]): 15.2 µM (≈ 5.02 µg/mL); MFC (Aspergillus fumigatus [25]): 15.2 µM (≈ 5.02 µg/mL); MBC (Micrococcus flavus [26]): 15.2 µM (≈ 5.02 µg/mL); MIC (Trichoderma viride [27]): 7.6 µM (≈ 2.51 µg/mL); inhibition [28]: 50%

— ChEMBL document CHEMBL2311431, “Synthesis and biological evaluation of some 5-arylidene-2-(1,3-thiazol-2-ylimino)-1,3-thiazolidin-4-ones as dual anti-inflammatory/antimicrobial agents” (Bioorg Med Chem, 2013)
